The results in this text go back to ChEMBL document CHEMBL1130435, “Synthesis and antitumor activity of duocarmycin derivatives: A-ring pyrrole compounds bearing cinnamoyl groups” (J Med Chem, 1997).

In assay [1] the test system is HeLa. The assay can be described thus: In vitro anticellular activity expressed as inhibitory concentration for the growth of HeLa S3 cells for a period of 72 hour. Type of assay: functional, cell-based. Particulars: Homo sapiens. Summed up: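 HeLa S3 cells, 2 × 10^4 per well, precultured 24 h at 37 °C in 5% CO2, then exposed continuously to compound for 72 h. Cells detached with PBS(–) containing 0.05% trypsin and 0.02% EDTA and counted electronically. IC50 is the concentration giving 50% inhibition of cell growth.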

Assay [2] deals with HeLa. The assay can be described thus: In vitro anticellular activity expressed as inhibitory concentration for the growth of human uterine cervix carcinoma HeLa S3 cells for a period of 1 hour. Type of assay: functional, cell-based. The method, boiled down:
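HeLa S3 cells seeded at 2 × 10^4/well and precultured 24 h at 37 °C, 5% CO2. Pulse exposure: compound for 1 h, washed with Ca/Mg-free PBS, then grown 71 h in fresh medium. Cells detached with 0.05% trypsin/0.02% EDTA in PBS and counted electronically. IC50 is the concentration giving 50% growth inhibition.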

The test system of assay [3] is Mus musculus. Put plainly: Treated/Control value was measured in mice(implanted subcutaneously with sarcoma 180 cells) at the dose of 4 mg/kg. Type of assay: functional. Summed up:
(§1)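 Adult male ddY mice, five per group, implanted sc at the axillary region with passaged sarcoma 180 cells. Drug given iv starting 1 day after inoculation. Tumor length and width measured; volume = length × width²/2. T/C is mean tumor volume of treated over control. Effective if T/C ≤42% with Mann–Whitney U p < 0.05.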

In assay [4] the test system is Mus musculus. The assay can be described thus: Treated/Control value was measured in mice(implanted subcutaneously with sarcoma 180 cells) at the dose of 0.13 mg/kg. The format is functional. The method, boiled down:
as §1

Assay [5] concerns Mus musculus. Put plainly: Treated/Control value was measured in mice(implanted subcutaneously with sarcoma 180 cells) at the dose of 8 mg/kg. The format is functional. The method, boiled down: as §1
Assay [6] concerns Mus musculus. The assay can be described thus: Treated/Control value was measured in mice(implanted subcutaneously with sarcoma 180 cells) at the dose of 2 mg/kg. Type of assay: functional. The method, boiled down: as §1

Turning to `COC(=O)c1c(C)[nH]c2c1C1C(=CC2OC(=O)N2CCC(N3CCCCC3)CC2)N(C(=O)/C=C/c2ccc(OC)cc2)C[C@H]1CBr.Cl` (some centres undefined), the IC50 in assay [1] stood at 224 nM; in assay [2], 1000 nM. In addition, the T/C in assay [3] is 0.17.
`CCc1ccc(/C=C/C(=O)N2C[C@H]3C[C@@]34C2=CC(=O)c2[nH]c(C)c(C(=O)OC)c24)cc1`: the IC50 in assay [1] was determined as 3.8 nM; in assay [2], 51 nM.
The corresponding values for `CCCOc1ccc(/C=C/C(=O)N2C[C@H]3C[C@@]34C2=CC(=O)c2[nH]c(C)c(C(=O)OC)c24)cc1` are 8.3 nM and 51 nM.
For `COC(=O)c1c(C)[nH]c2c1[C@@]13C[C@@H]1CN(C(=O)/C=C/c1ccc(OCc4ccc(OC)cc4)cc1)C3=CC2=O`, the figures for the IC50 in assay [1] and in assay [2] were 0.81 nM and 13 nM, respectively.
Taken in the same sequence, the figures for `COC(=O)c1c(C)[nH]c2c1[C@@]13C[C@@H]1CN(C(=O)c1cc4cc(OC)c(OC)c(OC)c4[nH]1)C3=CC2=O` were 0.16 nM and 0.5 nM.
The corresponding values for `C=CCOc1ccc(/C=C/C(=O)N2C[C@H]3C[C@@]34C2=CC(=O)c2[nH]c(C)c(C(=O)OC)c24)cc1` are 7.5 nM and 39 nM.
For `COC(=O)c1c(C)[nH]c2c1[C@@]13C[C@@H]1CN(C(=O)/C=C/c1ccc(OC)c(OCC(=O)OC(C)(C)C)c1)C3=CC2=O`, the concentration for half-maximal inhibition (IC50) in assay [1] is 2.3 nM; in assay [2], 7.4 nM.
The corresponding values for `COC(=O)c1c(C)[nH]c2c1[C@@]13C[C@@H]1CN(C(=O)/C=C/c1ccc(OC)c(OCCCN(C)C)c1)C3=CC2=O` are 1.6 nM and 3 nM.
The corresponding values for `COC(=O)c1c(C)[nH]c2c1[C@@]13C[C@@H]1CN(C(=O)/C=C/c1ccc(OC)c(N)c1)C3=CC2=O` are 0.53 nM and 2.1 nM.
Taken in the same sequence, the figures for `COC(=O)c1c(C)[nH]c2c1[C@@]13C[C@@H]1CN(C(=O)/C=C/c1ccc(O)cc1)C3=CC2=O` were 3.5 nM and 19 nM.
On to `COC(=O)c1c(C)[nH]c2c1[C@@]13C[C@@H]1CN(C(=O)/C=C/c1ccc(C)cc1)C3=CC2=O`, for which the values for the IC50 in assay [1] and in assay [2] were 2.3 nM and 33 nM, respectively.
Taken in the same sequence, the figures for `CCN(CC)c1cc(/C=C/C(=O)N2C[C@H]3C[C@@]34C2=CC(=O)c2[nH]c(C)c(C(=O)OC)c24)ccc1OC` were 2.3 nM and 9.5 nM.
The corresponding values for `COC(=O)c1c(C)[nH]c2c1[C@@]13C[C@@H]1CN(C(=O)/C=C/c1ccc(N)cc1)C3=CC2=O` are 2.6 nM and 32 nM.
Take `COC(=O)c1c(C)[nH]c2c1C1C(=CC2OC(=O)N2CCN(C)CC2)N(C(=O)/C=C/c2ccc(OC)c(OCCCN)c2)C[C@H]1CBr.Cl` (some centres undefined): the IC50 in assay [1] is 30 nM; in assay [2], 290 nM. The T/C in assay [4] amounted to 0.77.
Consider `COC(=O)c1c(C)[nH]c2c1[C@@]13C[C@@H]1CN(C(=O)/C=C/c1ccc(N(C)C)cc1)C3=CC2=O`, for which the IC50 in assay [1] was 1.6 nM; in assay [2] it was 12 nM.
On to `COC(=O)c1c(C)[nH]c2c1C1C(=CC2OC(=O)N2CCN(CC(=O)NC(C)C)CC2)N(C(=O)/C=C/c2ccc(OC)cc2)C[C@H]1CBr.Cl` (some centres undefined), for which the IC50 in assay [1] turned out to be 61 nM; in assay [2] it was 1200 nM. The same molecule registered a T/C in assay [5] of 0.12.
Taken in the same sequence, the figures for `CCN(CC)c1cc(/C=C/C(=O)N2C[C@@H](CBr)C3C2=CC(OC(=O)N2CCN(C)CC2)c2[nH]c(C)c(C(=O)OC)c23)ccc1OC.Cl` (some centres undefined) were 280 nM, 2100 nM and 0.2.
With `COC(=O)COc1cc(/C=C/C(=O)N2C[C@H]3C[C@@]34C2=CC(=O)c2[nH]c(C)c(C(=O)OC)c24)ccc1OC`, the 50% inhibitory concentration (IC50) amounted to 0.86 nM in assay [1] and 1.3 nM in assay [2].
Taken in the same sequence, the figures for `COC(=O)c1c(C)[nH]c2c1[C@@]13C[C@@H]1CN(C(=O)/C=C/c1ccc(OC)c(OCCCN)c1)C3=CC2=O` were 1.4 nM and 5.9 nM.
Take `CCCCCOc1ccc(/C=C/C(=O)N2C[C@H]3C[C@@]34C2=CC(=O)c2[nH]c(C)c(C(=O)OC)c24)cc1`: the half-inhibitory concentration (IC50) in assay [1] was 50 nM; in assay [2] it was over 100 nM.
Turning to `COC(=O)c1c(C)[nH]c2c1[C@@]13C[C@@H]1CN(C(=O)/C=C/c1ccc(OC)cc1)C3=CC2=O`, the figures for the IC50 in assay [1] and in assay [2] were 0.94 nM and 7 nM, respectively.
On to `COC(=O)c1c(C)[nH]c2c1[C@@]13C[C@@H]1CN(C(=O)/C=C/c1ccc(NC(=O)OC(C)(C)C)cc1)C3=CC2=O`, for which the IC50 was found to be 0.56 nM in assay [1] and 4 nM in assay [2].
Taken in the same sequence, the figures for `COC(=O)c1c(C)[nH]c2c1[C@@]13C[C@@H]1CN(C(=O)/C=C/c1ccc(OC)c(N(C)C)c1)C3=CC2=O` were 0.92 nM and 2.5 nM.
In the case of `COC(=O)c1c(C)[nH]c2c1C1C(=CC2OC(=O)N2CCN(C)CC2)N(C(=O)/C=C/c2ccc(OC)cc2)C[C@H]1CBr.Cl` (some centres undefined), the IC50 in assay [1] was determined as 37 nM; in assay [2], 1800 nM. The same molecule came in with a T/C in assay [3] of 0.2.
For `COC(=O)c1c(C)[nH]c2c1[C@@]13C[C@@H]1CN(C(=O)/C=C/c1ccc(OC)c(OCCCN=[N+]=[N-])c1)C3=CC2=O`, the IC50 in assay [1] was 0.74 nM; in assay [2], 2 nM.
As to `COC(=O)c1c(C)[nH]c2c1C1C(=CC2OC(=O)N2CCN(C)CC2)N(C(=O)/C=C/c2ccc(OC)c(N)c2)C[C@H]1CBr.Cl` (some centres undefined), the half-maximal inhibitory concentration (IC50) came out at 30 nM in assay [1] and 290 nM in assay [2]. This molecule also registered a T/C in assay [5] of 0.39.
As for `COC(=O)c1c(C)[nH]c2c1C1C(=CC2OC(=O)N2CCN(C)CC2)N(C(=O)/C=C/c2ccc(OC)c(N(C)C)c2)C[C@H]1CBr.Cl` (some centres undefined), the concentration for half-maximal inhibition (IC50) in assay [1] was found to be 52 nM; in assay [2], 430 nM. The molecule also came in with a T/C in assay [6] of 0.13.
In the case of `COC(=O)c1c(C)[nH]c2c1C1C(=CC2OC(=O)N(C)C)N(C(=O)/C=C/c2ccc(OC)c(OCC(=O)O)c2)C[C@H]1CBr` (some centres undefined), the IC50 in assay [1] was over 1000 nM; in assay [2], 10000 nM. In assay [3], this molecule displayed a T/C of 0.72.
